Source: PubChem BioAssay (Broad Institute)
CAL PDZ FP-1: blocks peptide binding to the human CAL PDZ domain | Q9HD26 | purified CAL PDZ, TMR-peptide fluorescence polarization, 1 h | inhibition, % at 24.9 µM | 300,000 compounds, 0.92% hits | AID 602252;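 active means mean inhibition of at least 30% with at least half of replicates also reaching 30%; inconclusive means no clear call, values can overlap the other calls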;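 further: 0% = DMSO neutral control and 100% = excess unlabeled competitor peptide PRC23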
SIRT5 block: inhibitors of human sirtuin-5 desuccinylase; Purified SirT5, succinyl-peptide AMC, trypsin-coupled fluorescence; 330,000 compounds, 1.1% hits; inhibition, % at 15 µM; Q9NXA8; in the data active means inhibition above about 15%; inconclusive means no clear call, values can overlap the other calls
Target sequence (Q9NXA8 whole entry, looked up): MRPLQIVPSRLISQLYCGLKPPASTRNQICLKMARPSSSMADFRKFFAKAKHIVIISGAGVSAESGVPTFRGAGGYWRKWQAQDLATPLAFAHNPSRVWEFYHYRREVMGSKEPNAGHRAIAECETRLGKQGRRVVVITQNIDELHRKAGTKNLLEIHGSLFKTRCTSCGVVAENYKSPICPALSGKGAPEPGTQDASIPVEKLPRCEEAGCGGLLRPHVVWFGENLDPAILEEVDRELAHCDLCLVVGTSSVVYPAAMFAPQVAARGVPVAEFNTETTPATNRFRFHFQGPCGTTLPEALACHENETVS
ERAP1 HTS inh: blocks human ERAP1 aminopeptidase activity | recombinant ERAP1, Leu-AMC fluorescence, 60 min | inhibition, % at 10.7 µM | 340,000 compounds, 0.15% hits;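 active means mean replicate inhibition of at least 30%, or all replicates individually reaching that 30% level; inactive means mean below 30% and not every replicate reaching it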;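 further: 0% = neutral control wells and 100% = L-leucinethiol positive control wells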
DENV2 CPE: protects cells from dengue virus 2 cytopathic effect. CPE inhibition, % at 9.99 µM. DENV2-infected cells, cytopathic effect rescue, plate reader. AID 651640. 350,000 compounds, 1.7% hits; in the data active means CPE inhibition above about 20%, passing the limit was not always enough; inconclusive means no clear call, values can overlap the other calls; tested in BHK-21 cells;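 further: 0% = median of neutral control wells and 100% = median of positive control wells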
S100A4 MyoIIA: S100A4-myosin IIA interaction inhibition. 360,000 compounds, 0.14% hits. S100A4/TAMRA-MyoIIA peptide fluorescence polarization. inhibition, % at 10.7 µM. AID 652163;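 active means mean inhibition of at least 70% across replicates, with every replicate also reaching that level; inconclusive means mean inhibition reaches 70% but some replicates fall short; inactive means mean inhibition below 70%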
Target sequence (P26447 whole entry, looked up): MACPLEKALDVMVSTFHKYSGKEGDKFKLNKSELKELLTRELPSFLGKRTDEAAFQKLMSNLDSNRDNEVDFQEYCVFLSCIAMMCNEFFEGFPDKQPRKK
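System – human S100A4 monomer protein, biochemical binding assay · Buffer or medium – Calcium-containing HEPES buffer, pH 7.2 · Timing – 5 min between mix addition and reading · Also added – TAMRA-labelled myosin IIA heavy-chain peptide probe, 5 nM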
CAL PDZ FP-2: human CAL PDZ-peptide interaction inhibition; inhibition, % at 20 µM; 330,000 compounds, 0.02% hits; purified CAL PDZ, TMR-peptide fluorescence polarization, 1 h; Q9HD26;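 active means highest replicate inhibition of at least 40%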;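 further: plate controls were DMSO neutral control wells for no effect and unlabeled competitor peptide control wells for full effect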
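Control set: unlabelled peptide and DMSO controls / Material: purified CerCALP PDZ construct / Timing: 1 h incubation at room temperature before polarization reading / Doses: 20 µM, one dose / Detection: fluorescence polarization (mP)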
* marks the source's active call; other numbers are inactive results; ? = inconclusive; nt = not tested or not shown. In the library only some 2.9% were active in any assay of this set; here they are far more common.

SMILES	CAL PDZ FP-1	SIRT5 block	ERAP1 HTS inh	DENV2 CPE	S100A4 MyoIIA	CAL PDZ FP-2
CCOc1cc(/C=N/NC(=O)c2ccncc2)ccc1OS(C)(=O)=O	2	nt	nt	nt	nt	0
C[N+](C)(C)CCN1CCc2ccccc21	nt	22*	nt	1	1	nt
CC(C)NC(=O)Nc1ccc2c(c1)CC(=O)N([C@H](C)CO)C[C@@H](C)[C@@H](CN(C)Cc1ccc(C(=O)O)cc1)O2	nt	-4	1	68*	-12	nt
O=S(=O)(NCC[C@H]1CC[C@H](NS(=O)(=O)c2cccc(Cl)c2)[C@H](CO)O1)c1cccc(F)c1	nt	-2	5	-2	3	nt
CC(C)C#Cc1ccc([C@H]2[C@H](C#N)N(C(=O)C3CCC3)[C@H]2CO)cc1	nt	3	-2	57*	-9	nt
C[C@@H]1CN([C@@H](C)CO)C(=O)c2cc(NS(=O)(=O)c3ccc(F)cc3)ccc2O[C@@H]1CN(C)C(=O)Nc1ccc(F)cc1	nt	-2	1	1	2	nt
CC(=O)OC1C2CCC1C([N+]1(C)CCCCC1)CC2 (centres undefined)	-4	-4	35*	18	0	-1
COc1ccc(S(=O)(=O)N(C)C[C@@H]2Oc3c(NS(=O)(=O)c4cccs4)cccc3C(=O)N([C@@H](C)CO)C[C@@H]2C)cc1	nt	1	-4	0	-31	nt
COc1ccccc1CNc1ccc2nnc(CCNC(=O)c3ccc(C)cc3)n2n1	-5	0	6	-1	-3	-2
NC(=S)N=Nc1c(O)[nH]c2ccc(F)cc12	-1	-7	-1	1	1	1
CCCn1c(/C=C/c2cc[n+](C)cc2)nc2ccccc21	-3	3	41*	-2	-14	-13
COCCNC(=O)Cn1cnc2sc(C)c(S(=O)(=O)N3CCC(C)CC3)c2c1=O	1	nt	nt	nt	nt	-1
Cc1ccc2c(c1)CO[C@]21O[C@H](CCO)C[C@H](O)[C@H]1O	nt	-4	0	44*	-3	nt
Cn1nc(C(=O)N2CCC(C(N)=O)CC2)c2c1-c1ccccc1SC2	1	-2	-5	25*	7	-1
C=C(C)CN(CC)C(=O)CSc1ccc(S(=O)(=O)N2CCN(Cc3ccccc3)CC2)cn1	69*	0	-2	1	0	-1
CCCCCCCC/C=C\CCCCCCCC(=O)NCCc1ccc(O)c(O)c1	-6	32*	0	-6	-9	-2
O=C(C1=C[C@@H](c2ccc3c(c2)OCO3)C[C@@H](OCCCCO)O1)N1CCN(Cc2ccc3c(c2)OCO3)CC1	-2	10	-3	-4	-1	-1
CC(=O)N1c2ccc(S(=O)(=O)N3CCCCC3)cc2CC1C(=O)NCc1ccccc1C (centres undefined)	39*	-3	1	-12	-2	-1
Cc1noc(C)c1S(=O)(=O)Nc1ccc2c(c1)C(=O)N([C@@H](C)CO)C[C@@H](C)[C@H](CN(C)S(=O)(=O)c1cn(C)cn1)OCCCC[C@@H](C)O2	nt	-4	1	37*	-6	nt
C/C(=N/NS(=O)(=O)c1ccc(C)cc1)c1c(O)c2ccccc2oc1=O	-10	28*	-2	-6	-1	-2
COCC(=O)N1[C@H](C(=O)NCc2ccccc2Cl)[C@@H](CO)[C@@H]2Cn3c(cccc3=O)[C@@H]21	nt	-8	1	-11	-4	nt
C[C@H](CO)N1C[C@H](C)[C@H](CN(C)C)Oc2c(NC(=O)Nc3cccc4ccccc34)cccc2C1=O	nt	-7	-1	34*	?	nt
CN(C)C(=O)[C@@H]1[C@@H](CO)[C@@H]2Cn3c(ccc(-c4ccccc4)c3=O)[C@H]1N2C(=O)C1CC1	nt	-17	1	13	50	nt
Cc1noc(C)c1NC(=O)Nc1ccc2c(c1)CC(=O)N([C@H](C)CO)C[C@H](C)[C@@H](CN(C)Cc1ccc(-c3ccccc3)cc1)O2	nt	15	1	18	-22	nt
C[C@H]1CN=C(Nc2ccccc2)N1CCCC1CCCC1	-3	-5	-2	58*	-5	1
SMILES	CAL PDZ FP-1	SIRT5 block	ERAP1 HTS inh	DENV2 CPE	S100A4 MyoIIA	CAL PDZ FP-2
C[C@H]1CN([C@@H](C)CO)S(=O)(=O)c2ccc(-c3cccc(C(=O)N(C)C)c3)cc2O[C@@H]1CN(C)C(=O)Nc1ccc(F)cc1	nt	3	-3	-2	25	nt
Cc1ccc(S(=O)(=O)Nc2ccc3c(c2)C(=O)N([C@@H](C)CO)C[C@H](C)[C@H](CN(C)Cc2ccc(C(=O)Nc4ccccc4N)cc2)O3)cc1	nt	nt	1	-7	-2	nt
Cc1nc(SCC(=O)O)c(C#N)c2c1CCCC2	76*	4	4	-4	-4	-4
C[C@@H]1CN([C@@H](C)CO)S(=O)(=O)c2ccc(C#Cc3ccccn3)cc2O[C@@H]1CN(C)Cc1ccccc1	nt	5	2	-7	8	nt
C[C@@H]1CN([C@H](C)CO)C(=O)c2cc(NC(=O)CCCN(C)C)ccc2O[C@@H](C)CCCCO[C@H]1CN(C)C(=O)Nc1ccc(F)cc1	nt	-4	2	2	-2	nt
C[C@H](CO)N1C[C@H](C)[C@H](CN(C)Cc2ccc3c(c2)OCO3)Oc2c(NC(=O)Nc3ccc4c(c3)OCO4)cccc2C1=O	nt	5	0	-6	7	nt
CN(C)C(=O)c1cccc(-c2ccc([C@@H]3[C@@H](C#N)N(C(=O)C4CCC4)[C@@H]3CO)cc2)c1	nt	-3	1	26*	4	nt
COc1cc(/C=C(\CC(=O)O)c2nc3ccccc3s2)ccc1OCC(=O)Nc1ccccc1F	133*	0	-5	-4	-7	-4
CN1CCN(C(=O)C2CCN(c3ncc(C(F)(F)F)cc3Cl)CC2)CC1	3	37*	-2	-1	14	0
COc1ccc(-c2cn(CC[C@@H]3CC[C@@H](NC(=O)Cc4ccccn4)[C@H](CO)O3)nn2)cc1	nt	-3	-2	-1	-37	nt
COC(=O)C[C@@H]1CC[C@H]2[C@@H](COc3ccc(NC(=O)c4cc(F)cc(F)c4)cc3C(=O)N2C)O1	nt	nt	nt	4	nt	nt
CCc1c(C)c2ccc(OC(C)C(=O)NC(Cc3c[nH]c4ccc(O)cc34)C(=O)O)c(C)c2oc1=O (centres undefined)	-2	-7	-2	1	-2	0
O=C(c1cccc(F)c1)N1CC[C@@H]2[C@H]1c1cc(-c3ccc(F)cc3)ccc1N[C@@H]2CO	nt	-1	4	-3	-3	nt
Cc1noc(C)c1S(=O)(=O)N(C)C[C@@H]1Oc2ccc(NC(=O)Nc3ccc(C(F)(F)F)cc3)cc2CC(=O)N([C@H](C)CO)C[C@@H]1C	nt	nt	nt	-4	nt	nt
CCC(=O)Nc1ccc2c(c1)C(=O)N(C)C[C@@H](OC)[C@@H](C)CN(C(C)=O)[C@@H](C)CO2	nt	3	0	32*	13	nt
Cc1noc(C)c1NC(=O)Nc1ccc2c(c1)C(=O)N([C@@H](C)CO)C[C@@H](C)[C@@H](CN(C)S(=O)(=O)c1ccc(Cl)cc1)O2	nt	5	1	-3	6	nt
CC(C)C(=O)Nc1ccc2c(c1)C(=O)N(C)[C@@H]1CC[C@H](CC(=O)NCc3ccccc3)O[C@H]1CO2	nt	3	-4	6	0	nt
